Measurements from different studies.
Target: Serine/threonine-protein kinase Chk1 (CHEK1, Homo sapiens, UniProt O14757)
Action: inhibitor

SMILES | read-out | method | cell line | concentration | inhibition
CN(C)C1CCN(CC#Cc2nn(C3CCCC3)c3nc(NCc4ccccc4)ncc23)C1 (centres unmarked) | enzyme activity | FRET | – | 1 µM | -5%
CCCOc1ccc(/C=C2\SC(=O)NC2=O)cc1 | enzyme activity | mobility shift | – | 5 µM | -20%
CCCS(=O)(=O)Nc1ccc(F)c(C(=O)c2c[nH]c3ncc(-c4ccc(Cl)cc4)cc23)c1F | enzyme activity | – | – | 1 µM | < 10%
CCCCNc1ncc2c(-c3ccc(F)cc3)nn(C[C@H]3CC[C@H](N)CC3)c2n1 | target engagement in cells | chemoproteomics | – | 20 mM | -8.8%
CNCc1ccc(-c2cc(-c3nc(-c4ccc(S(=O)(=O)C(C)C)cc4)cnc3N)on2)cc1 | enzyme activity | – | – | 0.4 µM | 15%
COc1cc2ncnc(Nc3ccc(Oc4ccccc4)c(C)c3C)c2cc1OC | enzyme activity | – | – | 1 µM | 1%
CCN1CCN(Cc2ccc(NC(=O)c3ccc(C)c(/C=C/c4cnc5[nH]ccc5c4OC)c3)cc2C(F)(F)F)CC1 | target engagement in cells | chemoproteomics | A-375 | 50 nM | -118%
Cc1ncc([N+](=O)[O-])n1C(=NO)c1ccccc1C(F)(F)F | enzyme activity | – | – | 10 µM | 19.2%
CCOc1cc(-c2nncn2C)ccc1Nc1ncc2cc(C)nc(NCC(C)(C)C)c2n1 | enzyme activity | FRET | – | 1 µM | < 15%
Cc1ccc(Nc2nccc(N(C)c3ccc4c(C)n(C)nc4c3)n2)cc1S(N)(=O)=O | enzyme activity | – | – | 0.3 µM | 2%
CS(=O)(=O)Nc1cccc(-c2csc(NC(=O)CSc3nc4nccnc4c(=O)n3CCc3ccccc3)n2)c1 | enzyme activity | – | – | 10 µM | -3%
CNC(=O)c1cc(Oc2ccc(NC(=O)Nc3ccc(Cl)c(C(F)(F)F)c3)cc2)ccn1 | enzyme activity | – | – | 0.3 µM | -5%
C=CC(=O)Nc1cc(Nc2nccc(Nc3cc(Cl)c(F)cc3C(C)(C)O)n2)c(OC)cc1N1CC[C@@H](N(C)C)C1 | enzyme activity | – | – | 1 µM | 9%
CCN1CCN(Cc2ccc(NC(=O)c3ccc(C)c(Oc4ccnc5[nH]ccc45)c3)cc2C(F)(F)F)CC1 | target engagement in cells | chemoproteomics | A-375 | 0.5 µM | -141%
